Measurements published in article PMC3565064 (Analytical biochemistry, 2012).
Like-named read-outs stand apart in the source and are kept apart here.

Assays:
[1] = target: Aβ(1–42) aggregates (Homo sapiens, UniProt P05067); format: binding; conditions: for ka, pseudo-first-order rate constant: DPV current decay fit, 100 mM phosphate buffer/50 mM KClO4 pH 7.4, 37 °C, average of three replicates; for t1/2, half-life: from pseudo-first-order ka
Procedure, shortened: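 HFIP-pretreated, lyophilised Aβ(1–42) and the ferrocene-tagged peptide (20 μM) were dissolved in 100 mM phosphate/50 mM KClO₄, pH 7.4, at several peptide:Aβ ratios and held at 37 °C. DPV was recorded over 0–24 h (pulse amplitude 50 mV, width 50 ms, period 200 ms, sample width 17 ms). Points were averages of three replicates, and current–time curves were fitted to a pseudo-first-order rate law.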

[2] = Self-aggregation of the peptide incubated alone; format: physicochemical
Procedure, shortened: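 The tagged peptide (20 μM) without Aβ was incubated at 37 °C. DPV was run in 100 mM phosphate/50 mM KClO₄, pH 7.4. For AFM, aliquots of the incubated solution were cast on mica pretreated with 10 mM NiCl₂ for 15 min, rinsed with water and dried under nitrogen. They were imaged in tapping mode over 5 μm × 5 μm fields at the stated incubation times.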

[3] = cited from earlier work

Sequence of Aβ(1–42) aggregates (P05067 672-713 limits assumed): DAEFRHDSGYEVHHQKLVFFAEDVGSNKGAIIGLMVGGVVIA

Substance	ka, pseudo-first-order rate constant ([1]; [Fc-KLVFFK6]:[Aβ(1–42)] 1:0.25, 20 μM Fc-KLVFFK6)	t1/2, half-life ([1]; [Fc-KLVFFK6]:[Aβ(1–42)] 1:0.25)	ka, pseudo-first-order rate constant ([1]; [Fc-KLVFFK6]:[Aβ(1–42)] 1:0.5, 20 μM Fc-KLVFFK6)	t1/2, half-life ([1]; [Fc-KLVFFK6]:[Aβ(1–42)] 1:0.5)	ka, pseudo-first-order rate constant ([1]; [Fc-KLVFFK6]:[Aβ(1–42)] 1:1, 20 μM Fc-KLVFFK6)	t1/2, half-life ([1]; [Fc-KLVFFK6]:[Aβ(1–42)] 1:1)	ka, pseudo-first-order rate constant ([1]; [Fc-KLVFFK6]:[Aβ(1–42)] 1:2, 20 μM Fc-KLVFFK6)	t1/2, half-life ([1]; [Fc-KLVFFK6]:[Aβ(1–42)] 1:2)	ka, pseudo-first-order rate constant ([1]; [Fc-KLVFFK6]:[Aβ(1–42)] 1:4, 20 μM Fc-KLVFFK6)	incubation time at which the DPV current reaches a plateau ([1]; all stoichiometric ratios, 20 μM Fc-KLVFFK6, 37 °C)	half-life of the conjugate formed between Fc-KLVFFK6 and the Aβ(1–42) aggregates ([1]; over all stoichiometric ratios of Table 1)	self-aggregation, AFM of the peptide alone ([2]; 20 μM Fc-KLVFFK6 incubated alone, AFM (Figure 4 row D))	self-aggregation, DPV current of the peptide alone ([2]; 20 μM Fc-KLVFFK6 without Aβ(1–42), 100 mM phosphate buffer/50 mM KClO4 pH 7.4, 37 °C, 24 h, steady DPV current)	self-aggregation [3]
Fc-KLVFFK6	(1.49 ± 0.15) × 10^−4 s^−1	1.2919 h	(1.43 ± 0.08) × 10 ^−4 s^−1	1.3462 h	(1.26 ± 0.07) × 10 ^−4 s^−1	1.5278 h	(1.71 ± 0.05) × 10^−4 s^−1	1.1257 h	(1.89 ± 0.05) × 10^−4 s^−1	about 6 h	1.2632 ± 0.1961 h	does not self-aggregate when incubated alone	does not undergo self-aggregation	–
KLVFF	–	–	–	–	–	–	–	–	–	–	–	–	–	known to self-aggregate
